≈ marks a conversion by molar mass, not a printed value. Calls of active or inactive are those of the source. The calls are words filed in the database; no cut-off is given here.
Columns and labels:
[1] = Selectivity index, ratio of IC50 for cytotoxicity against rat L6 cells to IC50 for antitrypanosomal activity against Trypanosoma cruzi Tulahuen strain C2C4 amastigotes infected in rat L6 cells
[2] = tested on: Trypanosoma cruzi; assay: Antitrypanosomal activity against Trypanosoma cruzi Tulahuen strain C2C4 amastigotes infected in rat L6 cells assessed as inhibition of parasite growth incubated for 96 hrs by chlorophenol red-fl-D-galactopyranoside based colorimetric analysis; type: functional, organism-based; settings: for IC50: Tulahuen strain C2C4, L6, 96 h; for IC90: Tulahuen strain C2C4, L6, time 96 hrs
Method in brief: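 Tulahuen strain TcVI T. cruzi expressing β-galactosidase, grown in L6 rat skeletal myoblast host cells. IC50/IC90 growth inhibition. Each value is the mean of ≥2 independent determinations using fresh sample stock.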

[3] = tested on: L6; assay: Cytotoxicity against rat L6 cells assessed as reduction in cell viability incubated for 72 hrs by alamar blue assay; type: ADME, cell-based; settings: L6, 72 h
[4] = Inhibition of Trypanosoma cruzi Tulahuen C4 strain CYP51 expressed in Escherichia coli by fluorescence based assay
[5] = Cytotoxicity against rat 3T3 cells assessed as reduction in cell viability incubated for 72 hrs by alamar blue assay; type: ADME, cell-based; settings: NIH3T3, 72 h
[6] = Selectivity index, ratio of IC50 for cytotoxicity against rat 3T3 cells to IC50 for antitrypanosomal activity against Trypanosoma cruzi Tulahuen strain C2C4 amastigotes infected in rat 3T3 cells
[7] = tested on: Trypanosoma cruzi; assay: Antitrypanosomal activity against Trypanosoma cruzi Tulahuen strain C2C4 amastigotes infected in […] cells assessed as reduction in parasite growth incubated for 48 hrs by chlorophenol red-fl-D-galactopyranoside based colorimetric analysis relative to control; type: functional
[8] = tested on: Trypanosoma cruzi; assay: Antitrypanosomal activity against Trypanosoma cruzi Tulahuen strain C2C4 amastigotes infected in […] cells assessed as reduction in parasite growth incubated for 48 hrs by chlorophenol red-fl-D-galactopyranoside based colorimetric analysis; type: functional, organism-based; settings: for IC50: Tulahuen strain C2C4, NIH3T3, 48 h; for IC90: Tulahuen strain C2C4, NIH3T3, time 48 hrs
[9] = Kinetic solubility of compound in water sonicated for 15 mins by HPLC analysis
[10] = Metabolic stability in human liver microsomes assessed as parent compound remaining incubated for 1 hr; type: ADME, Microsome; settings: read-out: Stabilty
Method in brief: (§1)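 Pooled human or CD-1 mouse liver microsomes at 0.4 mg/mL microsomal protein. Percent parent remaining after 1 h incubation.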

[11] = Metabolic stability in CD-1 mouse liver microsomes assessed as parent compound remaining incubated for 1 hr; type: ADME, Microsome; method in brief: as §1
[12] = tested on: Trypanosoma cruzi; assay: Antitrypanosomal activity against bloodstream trypomastigotes form of Trypanosoma cruzi CL Brener infected in BALB/c mouse assessed as reduction in parasitemia at 100 mg/kg, po qd administered for 5 days starting from day 114 post infection followed by cyclophosphamide induced immunosuppression on days 135, 139 and 143 post infection and measured for 149 days by bioluminescence analysis; type: functional, organism-based; settings: time 5.0 day
Method in brief: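 Female BALB/c mice, 8 weeks old, ~18 g, 5 per group. Infected i.p. with 10^3 bloodstream trypomastigotes of bioluminescent CL Brener (pTRIX2-RE9h). From day 114 p.i., oral dosing once daily for 5 days: reference drugs at 100 mg/kg in HPMC-SV with 5% DMSO, PEG400 vehicle at 50 mg/kg. Cyclophosphamide 200 mg/kg i.p. on days 135, 139 and 143. Final imaging day 149. Ex vivo organ bioluminescence days 149-151.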

[13] = tested on: Trypanosoma cruzi; assay: Antitrypanosomal activity against Trypanosoma cruzi amastigotes assessed as inhibition of parasite growth at 10 ug/ml relative to control
[14] = Half life in human liver microsomes incubated for 60 mins

IC50 [2] [µM] | IC90 [2] [µM] | IC50 [8] [µM] | IC90 [8] [µM] | SMILES | selectivity ratio [1] | IC50 [3] [µM] | IC50 [4] [µM] | IC50 [5] [µM] | selectivity ratio ([6]; 3T3 cells) | %max [7] [%] | further results
0.21 | 6.7 |  |  | O=[N+]([O-])c1cn2c(n1)OC(COc1cnc(-c3ccc(OC(F)(F)F)cc3)cn1)CC2 (stereo unspecified) | > 476 | > 100 |  |  |  |  | 
1.6 | 3.7 |  |  | CC1(COc2ccc(OC(F)(F)F)cc2)CCn2cc([N+](=O)[O-])nc2[S+]1[O-] (stereo unspecified) | 46 | 73 |  |  |  |  | 
60 |  |  |  | O=[N+]([O-])c1cn2c(n1)OC[C@@H](OCc1ccc(-c3ccccc3)cc1)C2 |  |  |  |  |  |  | 
 |  | 2 | 16 | CSc1cnc2n1CC(C)(COc1ccc(OC(F)(F)F)cc1)O2 (stereo unspecified) |  |  | > 10 | > 73 | > 37 | 93 | 
 |  | 0.19 | 0.44 | O=[N+]([O-])c1cn2c(n1)OC[C@H](OCC#Cc1ccc(OC(F)(F)F)cc1)C2 |  |  | > 10 | > 37 | > 195 | 99 | 
5.7 | > 10 |  |  | O=[N+]([O-])c1cn2c(n1)OC[C@@H](OCc1ccc(-c3ccc(OC(F)(F)F)cc3Cl)cc1)C2 | 3.3 | 19 |  |  |  |  | 
2.7 |  |  |  | O=[N+]([O-])c1cn2c(n1)OC[C@H](OCc1ccc(-c3ccccc3)cc1)C2 |  |  |  |  |  |  | 
 |  | 0.22 | 0.85 | CC1(COc2ccc(OC(F)(F)F)cc2)CCn2nc([N+](=O)[O-])nc2O1 (stereo unspecified) |  |  | > 10 | > 37 | > 168 | 96 | solubility kinetic at 0.25 h [9]: 9.5 µg/mL (≈ 25.4 µM); remaining at 1 h [10]: 91%; remaining at 1 h [11]: 92%
0.17 | 0.56 |  |  | O=[N+]([O-])c1cn2c(n1)OC(COc1ccc(-c3ccc(F)cc3)nc1)CC2 (racemic) |  |  |  |  |  |  | 
0.46 | 1.3 |  |  | CC1(COc2ccc(OC(F)(F)F)cc2Cl)CCn2cc([N+](=O)[O-])nc2O1 (stereo unspecified) |  | > 100 |  |  |  |  | solubility kinetic at 0.25 h [9]: 0.61 µg/mL (≈ 1.5 µM)
 |  | 12 | 37 | O=C(Cn1ccnc1[N+](=O)[O-])NCc1ccccc1 [BENZNIDAZOLE] |  |  | > 10 | > 127 | > 11 | 101 | Activity [12]: Active
 |  | 2.1 | 4.6 | CC1CS(=O)(=O)CCN1/N=C/c1ccc([N+](=O)[O-])o1 (stereo unspecified) [NIFURTIMOX] |  |  | > 10 | > 127 |  | 99 | selectivity ratio [6]: > 60; Activity [12]: Active
> 10 | > 10 |  |  | O=[N+]([O-])c1cn2c(n1)OC[C@@H](OCc1cccc(-c3cccc(OC(F)(F)F)c3)c1)C2 |  | 13 |  |  |  |  | inhibition at 10 µg/mL [13]: 65%
 |  | 4.7 | 10 | CC1(COc2ccc(OC(F)(F)F)cc2)Cn2ccnc2O1 (stereo unspecified) |  |  | 0.16 | > 73 | > 16 | 80 | 
 |  |  |  | O=[N+]([O-])c1cn2c(n1)OC(COc1ccc(-c3ccc(OC(F)(F)F)cc3)nc1)CC2 (stereo unspecified) |  |  |  |  |  | 100 | 
1.2 |  |  |  | O=[N+]([O-])c1cn2c(n1)OCC(OCc1ccc(OCc3ccccc3)cc1)C2 (stereo unspecified) |  |  |  |  |  |  | 
0.035 | 0.089 |  |  | O=[N+]([O-])c1cn2c(n1)[S+]([O-])CC(OCc1ccc(COc3ccccc3)cc1)C2 (stereo unspecified) | > 2860 | > 100 |  |  |  |  | solubility kinetic at 0.25 h [9]: 0.44 µg/mL (≈ 1.06 µM); inhibition at 10 µg/mL [13]: 89%; half-life at 1 h [14]: 2.6 h
0.7 | 1.6 | 1.3 | 3 | CC1(COc2ccc(OC(F)(F)F)cc2)CCn2cc([N+](=O)[O-])nc2S1(=O)=O (stereo unspecified) | > 143 | > 100 | > 10 | > 37 | > 28 | 101 | solubility kinetic at 0.25 h [9]: 1.1 µg/mL (≈ 2.61 µM); remaining at 1 h [10]: 88%; remaining at 1 h [11]: 76%
1.1 | 2.6 |  |  | CC1(COc2ccc(OC(F)(F)F)cc2)CCn2cc([N+](=O)[O-])nc2S1 (stereo unspecified) | > 91 | > 100 |  |  |  |  | 
